Reference: article PMC9322450 (Angewandte Chemie (International ed. in English), 2022)

Assays:
[1] = type: in vitro ADME, mouse
Procedure, shortened: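 Mouse epidermis punches (C57BL/6-type, ≈6 mm diameter, 1 mm thick) incubated with test compound at 4.85 μM in PBS for 24 h. Supernatant sampled over time, diluted 100-fold, added to a group-I S. aureus agr YFP reporter strain making native AIP. Fluorescence normalized to vehicle (100%) and media (0%) controls, n=3 independent experiments; remaining active compound estimated from an earlier dose-response curve.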

[2] = system: S. aureus; test: murine open-wound model of S. aureus infection; type: in vivo, mouse; details: even at relatively high concentrations (e.g. 10 μM)

AIP-III D4A
loss of active compound ([1]; after 24 h with mouse tissue in PBS, start 4.85 μM): ~ 95% | loss of inhibitory activity in the absence of mouse tissue ([1]; control without tissue, 24 hr): no loss of inhibitory activity | loss of activity with heat-treated tissue ([1]; tissue sample heat treated at 80 °C for 15 min before addition of compound): loss of activity could be prevented | benefit on wound healing [2]: only a limited benefit on wound healing
